Test results: ChEMBL document CHEMBL4819107, “Substituted N-(4-amino-2-chlorophenyl)-5-chloro-2-hydroxybenzamide analogues potently inhibit respiratory syncytial virus (RSV) replication and RSV infection-associated inflammatory responses” (Bioorg Med Chem, 2021)

Experiments:
[1] = system: Respiratory syncytial virus; test: Antiviral activity against RSV infected in human A549 cells assessed as reduction in viral titer at 10 uM incubated for 15 hrs by immunostaining analysis; type: functional
Summary of the method: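 RSV long strain (propagated in HEp-2, sucrose-gradient purified) infected A549 cells at MOI 1 for 2 h. Inoculum removed, then compound at 10 μM for 15 h. Progeny virus titred by immunostaining in HEp-2 cells with biotin-conjugated goat anti-RSV antibody. Log reduction = log10 mean titer of vehicle-treated cells minus log10 mean titer with compound.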

[2] = system: A549; test: Cytotoxicity against human A549 cells assessed as cell death at 10 uM incubated for 15 hrs by LDH assay; type: cell-based; conditions: a549, 15 h
Summary of the method: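 A549 cells seeded at 1.5 × 10^4 cells/well. After 24 h, medium replaced with medium containing 10 μM compound and 2% FBS. At 15 h, cell damage read by luminescent LDH release assay. DMSO vehicle control; three biological replicates.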

Compound: O=C(Nc1ccc([N+](=O)[O-])cc1Cl)c1cc(Cl)ccc1O [NICLOSAMIDE]
- log(activity) [1]: 1.47
- Activity [2]: 24%
